ChEMBL document CHEMBL3627671, “Novel derivatives of nitro-substituted salicylic acids: Synthesis, antimicrobial activity and cytotoxicity” (Bioorg Med Chem, 2015)
Converted amounts (≈) assume the structure as drawn.

Assays:
Nakaseomyces glabratus [1] = test: Antifungal activity against Candida glabrata 20/I after 24 hrs by microdilution broth method; assay type: functional
Method in brief: (§1)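 CLSI M27-A3 broth microdilution in RPMI 1640 with glutamine, buffered to pH 7.0 with MOPS; DMSO diluent. Yeast inoculum 5 × 10^3 ± 0.2 CFU/mL. Moulds grown on Sabouraud agar 3–10 days before spore harvest, final inoculum 0.5-5 × 10^4 CFU/mL, checked in a Bürker chamber. Incubated dark, humid, 35 °C, read at 24 and 48 h visually and at 540 nm. MIC taken as ≥80% (yeasts) or ≥50% (filamentous) growth reduction versus control.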

Pseudomonas aeruginosa [2] = test: Antibacterial activity against Pseudomonas aeruginosa CCM 1961 after 48 hrs by microdilution broth method; assay type: functional; conditions: CCM 1961, 48 h
Method in brief: (§2)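 Mueller-Hinton broth microdilution (modified M07-A07), pH 7.4 (±0.2). Compounds dissolved in DMSO, tested at final 500 to 0.49 µmol/L. Inoculum in sterile water matched to 0.5 McFarland. Incubated in the dark, humid atmosphere, 35 °C, read at 24 and 48 h visually and at 540 nm. MIC taken as ≥95% growth reduction (IC95) versus control.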

Staphylococcus aureus [3] = test: Antibacterial activity against methicillin-resistant Staphylococcus aureus H 5996/08 after 24 hrs by microdilution broth method; assay type: functional; conditions: H 5996/08, 24 h
Pseudomonas aeruginosa [4] = test: Antibacterial activity against Pseudomonas aeruginosa CCM 1961 after 24 hrs by microdilution broth method; assay type: functional; conditions: CCM 1961, 24 h; method in brief: as §2
Trichosporon asahii [5] = test: Antifungal activity against Trichosporon asahii 1188 after 48 hrs by microdilution broth method; assay type: functional; conditions: Trichosporon asahii, 1188, 48 h; method in brief: as §1
Enterococcus sp. [6] = test: Antibacterial activity against Enterococcus sp. J 14365/08 after 24 hrs by microdilution broth method; assay type: functional; conditions: J 14365/08, 24 h; method in brief: as §2
Klebsiella pneumoniae [7] = test: Antibacterial activity against ESBL-positive Klebsiella pneumoniae J 14368/08 after 24 hrs by microdilution broth method; assay type: functional; conditions: J 14368/08, 24 h; method in brief: as §2
Aspergillus fumigatus [8] = test: Antifungal activity against Aspergillus fumigatus 231 after 24 hrs by microdilution broth method; assay type: functional; conditions: Aspergillus fumigatus, 231, 24 h; method in brief: as §1
Staphylococcus aureus [9] = test: Antibacterial activity against Staphylococcus aureus CCM 4516/08 after 24 hrs by microdilution broth method; assay type: functional; conditions: CCM 4516/08, 24 h
Staphylococcus aureus [10] = test: Antibacterial activity against Staphylococcus aureus CCM 4516/08 after 48 hrs by microdilution broth method; assay type: functional; conditions: CCM 4516/08, 48 h
[11] = tested on: Mycobacterium tuberculosis; test: Antimycobacterial activity against Mycobacterium tuberculosis H37Rv 331/88 after 21 days; assay type: functional; conditions: H37Rv 331/88, 504 h
Candida albicans [12] = test: Antifungal activity against Candida albicans ATCC 44859 after 48 hrs by microdilution broth method; assay type: functional; conditions: ATCC 44859, 48 h; method in brief: as §1
HepG2 = test: Cytotoxicity against human HepG2 cells after 24 hrs […]; assay type: cell-based; conditions: HepG2, 24 h
Candida tropicalis [13] = test: Antifungal activity against Candida tropicalis 156 after 48 hrs by microdilution broth method; assay type: functional; conditions: Candida tropicalis, 156, 48 h; method in brief: as §1
[14] = tested on: Mycobacterium tuberculosis; test: Antimycobacterial activity against Mycobacterium tuberculosis H37Rv 331/88 after 14 days; assay type: functional; conditions: H37Rv 331/88, 336 h
Nakaseomyces glabratus [15] = test: Antifungal activity against Candida glabrata 20/I after 48 hrs by microdilution broth method; assay type: functional; method in brief: as §1
Mycobacterium avium [16] = test: Antimycobacterial activity against Mycobacterium avium 330/80 after 21 days; assay type: functional; conditions: 330/80, 504 h
[17] = Selectivity index, ratio of CI50 for human HepG2 cells to MIC100 for Mycobacterium tuberculosis H37Rv 331/88
Klebsiella pneumoniae [18] = test: Antibacterial activity against Klebsiella pneumoniae D 11750/08 after 24 hrs by microdilution broth method; assay type: functional; conditions: D 11750/08, 24 h; method in brief: as §2
Pichia kudriavzevii [19] = test: Antifungal activity against Candida krusei E28 after 24 hrs by microdilution broth method; assay type: functional; conditions: E28, 24 h; method in brief: as §1
Pichia kudriavzevii [20] = test: Antifungal activity against Candida krusei E28 after 48 hrs by microdilution broth method; assay type: functional; conditions: E28, 48 h; method in brief: as §1
Candida albicans [21] = test: Antifungal activity against Candida albicans ATCC 44859 after 24 hrs by microdilution broth method; assay type: functional; conditions: ATCC 44859, 24 h; method in brief: as §1
Klebsiella pneumoniae [22] = test: Antibacterial activity against ESBL-positive Klebsiella pneumoniae J 14368/08 after 48 hrs by microdilution broth method; assay type: functional; conditions: J 14368/08, 48 h; method in brief: as §2
Enterococcus sp. [23] = test: Antibacterial activity against Enterococcus sp. J 14365/08 after 48 hrs by microdilution broth method; assay type: functional; conditions: J 14365/08, 48 h; method in brief: as §2
Mycobacterium avium [24] = test: Antimycobacterial activity against Mycobacterium avium 330/80 after 14 days; assay type: functional; conditions: 330/80, 336 h
Lichtheimia corymbifera [25] = test: Antifungal activity against Absidia corymbifera 272 after 48 hrs by microdilution broth method; assay type: functional; conditions: Lichtheimia corymbifera, 272, 48 h; method in brief: as §1
Escherichia coli [26] = test: Antibacterial activity against Escherichia coli CCM4517 after 48 hrs by microdilution broth method; assay type: functional; conditions: CCM4517, 48 h; method in brief: as §2
Staphylococcus aureus [27] = test: Antibacterial activity against methicillin-resistant Staphylococcus aureus H 5996/08 after 48 hrs by microdilution broth method; assay type: functional; conditions: H 5996/08, 48 h
Mycobacterium kansasii [28] = test: Antimycobacterial activity against Mycobacterium kansasii 6509/96 after 21 days; assay type: functional; conditions: 6509/96, 504 h
Method in brief: (§3)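 Šula's semisynthetic medium micromethod at 37 °C, read after 7, 14 and 21 days. The 1.0 McFarland suspension was diluted 10^-4. MIC determined. 6509/96 is a clinical isolate.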

[29] = tested on: Trichophyton mentagrophytes; test: Antifungal activity against Trichophyton mentagrophytes 445 after 48 hrs by microdilution broth method; assay type: functional; conditions: Trichophyton mentagrophytes, 445, 48 h
[30] = tested on: Staphylococcus epidermidis; test: Antibacterial activity against Staphylococcus epidermidis H 6966/08 after 24 hrs by microdilution broth method; assay type: functional; conditions: H 6966/08, 24 h; method in brief: as §2
[31] = tested on: Staphylococcus epidermidis; test: Antibacterial activity against Staphylococcus epidermidis H 6966/08 after 48 hrs by microdilution broth method; assay type: functional; conditions: H 6966/08, 48 h; method in brief: as §2
Mycobacterium kansasii [32] = test: Antimycobacterial activity against Mycobacterium kansasii 235/80 after 14 days; assay type: functional; conditions: 235/80, 336 h; method in brief: as §3
Mycobacterium kansasii [33] = test: Antimycobacterial activity against Mycobacterium kansasii 235/80 after 7 days; assay type: functional; conditions: 235/80, 168 h; method in brief: as §3
Mycobacterium kansasii [34] = test: Antimycobacterial activity against Mycobacterium kansasii 235/80 after 21 days; assay type: functional; conditions: 235/80, 504 h; method in brief: as §3
[35] = tested on: Trichophyton mentagrophytes; test: Antifungal activity against Trichophyton mentagrophytes 445 after 24 hrs by microdilution broth method; assay type: functional; conditions: Trichophyton mentagrophytes, 445, 24 h
Trichosporon asahii [36] = test: Antifungal activity against Trichosporon asahii 1188 after 24 hrs by microdilution broth method; assay type: functional; conditions: Trichosporon asahii, 1188, 24 h; method in brief: as §1
Klebsiella pneumoniae [37] = test: Antibacterial activity against Klebsiella pneumoniae D 11750/08 after 48 hrs by microdilution broth method; assay type: functional; conditions: D 11750/08, 48 h; method in brief: as §2
Escherichia coli [38] = test: Antibacterial activity against Escherichia coli CCM4517 after 24 hrs by microdilution broth method; assay type: functional; conditions: CCM4517, 24 h; method in brief: as §2
Aspergillus fumigatus [39] = test: Antifungal activity against Aspergillus fumigatus 231 after 48 hrs by microdilution broth method; assay type: functional; conditions: Aspergillus fumigatus, 231, 48 h; method in brief: as §1
Lichtheimia corymbifera [40] = test: Antifungal activity against Absidia corymbifera 272 after 24 hrs by microdilution broth method; assay type: functional; conditions: Lichtheimia corymbifera, 272, 24 h; method in brief: as §1
Mycobacterium kansasii [41] = test: Antimycobacterial activity against Mycobacterium kansasii 6509/96 after 14 days; assay type: functional; conditions: 6509/96, 336 h; method in brief: as §3
Mycobacterium kansasii [42] = test: Antimycobacterial activity against Mycobacterium kansasii 6509/96 after 7 days; assay type: functional; conditions: 6509/96, 168 h; method in brief: as §3
Candida tropicalis [43] = test: Antifungal activity against Candida tropicalis 156 after 24 hrs by microdilution broth method; assay type: functional; conditions: Candida tropicalis, 156, 24 h; method in brief: as §1

Structure (SMILES): O=C(Nc1ccc(Cl)c(Cl)c1)c1ccc([N+](=O)[O-])cc1O
- MIC (Nakaseomyces glabratus [1]): 31.2 µM (≈ 10.2 µg/mL)
- MIC (Pseudomonas aeruginosa [2]): > 500 µM
- MIC (Staphylococcus aureus [3]): 1.95 µM (≈ 0.638 µg/mL)
- MIC (Pseudomonas aeruginosa [4]): > 500 µM
- MIC (Trichosporon asahii [5]): 15.6 µM (≈ 5.11 µg/mL)
- MIC (Enterococcus sp. [6]): 125 µM (≈ 40.9 µg/mL)
- MIC (Klebsiella pneumoniae [7]): > 500 µM
- MIC (Aspergillus fumigatus [8]): 31.2 µM (≈ 10.2 µg/mL)
- MIC (Staphylococcus aureus [9]): 3.9 µM (≈ 1.28 µg/mL)
- MIC (Staphylococcus aureus [10]): 3.9 µM (≈ 1.28 µg/mL)
- MIC [11]: 8 µM (≈ 2.62 µg/mL)
- MIC (Candida albicans [12]): 62.5 µM (≈ 20.4 µg/mL)
- IC50 (HepG2): 1400 nM
- MIC (Candida tropicalis [13]): > 250 µM
- MIC [14]: 4 µM (≈ 1.31 µg/mL)
- MIC (Nakaseomyces glabratus [15]): 62.5 µM (≈ 20.4 µg/mL)
- MIC (Mycobacterium avium [16]): 62.5 µM (≈ 20.4 µg/mL)
- Selectivity Index [17]: 0.175
- MIC (Klebsiella pneumoniae [18]): > 500 µM
- MIC (Pichia kudriavzevii [19]): 7.81 µM (≈ 2.55 µg/mL)
- MIC (Pichia kudriavzevii [20]): 15.6 µM (≈ 5.11 µg/mL)
- MIC (Candida albicans [21]): 62.5 µM (≈ 20.4 µg/mL)
- MIC (Klebsiella pneumoniae [22]): > 500 µM
- MIC (Enterococcus sp. [23]): 500 µM (≈ 164 µg/mL)
- MIC (Mycobacterium avium [24]): 32 µM (≈ 10.5 µg/mL)
- MIC (Lichtheimia corymbifera [25]): 31.2 µM (≈ 10.2 µg/mL)
- MIC (Escherichia coli [26]): > 500 µM
- MIC (Staphylococcus aureus [27]): 1.95 µM (≈ 0.638 µg/mL)
- MIC (Mycobacterium kansasii [28]): 16 µM (≈ 5.23 µg/mL)
- MIC [29]: 125 µM (≈ 40.9 µg/mL)
- MIC [30]: 1.95 µM (≈ 0.638 µg/mL)
- MIC [31]: 1.95 µM (≈ 0.638 µg/mL)
- MIC (Mycobacterium kansasii [32]): 8 µM (≈ 2.62 µg/mL)
- MIC (Mycobacterium kansasii [33]): 4 µM (≈ 1.31 µg/mL)
- MIC (Mycobacterium kansasii [34]): 8 µM (≈ 2.62 µg/mL)
- MIC [35]: 125 µM (≈ 40.9 µg/mL)
- MIC (Trichosporon asahii [36]): 7.81 µM (≈ 2.55 µg/mL)
- MIC (Klebsiella pneumoniae [37]): > 500 µM
- MIC (Escherichia coli [38]): > 500 µM
- MIC (Aspergillus fumigatus [39]): 31.2 µM (≈ 10.2 µg/mL)
- MIC (Lichtheimia corymbifera [40]): 31.2 µM (≈ 10.2 µg/mL)
- MIC (Mycobacterium kansasii [41]): 16 µM (≈ 5.23 µg/mL)
- MIC (Mycobacterium kansasii [42]): 8 µM (≈ 2.62 µg/mL)
- MIC (Candida tropicalis [43]): 125 µM (≈ 40.9 µg/mL)
